Results: ChEMBL document CHEMBL1833887, “Synthesis and evaluation of 7-substituted 4-aminoquinoline analogues for antimalarial activity” (J Med Chem, 2011)
Converted amounts (≈) assume the structure as drawn.

What was measured:
[1] = Solubility of the compound at pH 7.4 after 18 hrs by UV spectroscopic analysis; format: physicochemical; settings: buffer
Outline: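 Kinetic solubility. A 10 mM stock is diluted 1:100 into PBS pH 7.4 and incubated 18 h at room temperature, then filtered; the filtrate is mixed 1:1 with 1-propanol. UV spectrum (250–500 nm) compared by AUC with a 1-propanol/PBS reference. Single experiment in triplicate.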

[2] = Permeability of the compound at pH 7.4 after 30 mins by PAMPA; format: ADME; settings: read-out: permeability
Outline: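 PAMPA at pH 7.4. A 10 mM DMSO stock is diluted into system solution buffer; its UV spectrum serves as reference. Membrane painted with GIT lipid, acceptor chamber holds acceptor solution buffer. Sandwich stirred for 30 min, aqueous boundary layer set to 40. Donor and acceptor UV spectra read at 250–500 nm. Permeability coefficient from the AUCs of reference, donor and acceptor. Single experiment in triplicate.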

[3] = Dissociation constant, pKa of the compound; format: physicochemical
[4] = test system: Plasmodium falciparum; assay: Antimalarial activity against chloroquine-sensitive Plasmodium falciparum 3D7 infected in human erythrocytes assessed as reduction in parasitemia after 72 hrs by spectrophotometry; format: functional, organism-based; settings: 3D7, 72 h
[5] = test system: Plasmodium falciparum; assay: Antimalarial activity against chloroquine-resistant Plasmodium falciparum K1 infected in human erythrocytes assessed as reduction in parasitemia after 72 hrs by spectrophotometry; format: functional, organism-based; settings: K1, 72 h
[6] = test system: Plasmodium falciparum; assay: Ratio of EC50 for chloroquine-resistant Plasmodium falciparum K1 infected in human erythrocytes to EC50 for chloroquine-sensitive Plasmodium falciparum 3D7 infected in human erythrocytes; format: functional
[7] = test system: HepG2; assay: Cytotoxicity against human HepG2 cells assessed as intracellular ATP level after 72 hrs by Celltiter-Glo luminescent assay; format: cell-based; settings: HepG2, 72 h
[8] = Ratio of EC50 for human HepG2 cells to EC50 for Plasmodium falciparum 3D7 infected in human erythrocytes
[9] = Ratio of EC50 for human HepG2 cells to EC50 for Plasmodium falciparum K1 infected in human erythrocytes

Row | Compound | solubility at 18 h [1] [µM] | Papp at 0.5 h [2] [×10⁻⁶ cm/s] | pKa [3] | EC50 [4] [nM] | EC50 [5] [nM] | Ratio EC50 [6] | EC50 [7] [nM] | Ratio EC50 [8] | Ratio EC50 [9]
1 | COc1ccc(Oc2ccc3c(NCCCNCc4ccco4)ccnc3c2)cc1 | 14.5 (≈ 5.85 µg/mL) | 317 | 9.28 | 4 | 20 | 5.6 | 5300 | 1479 | 265
2 | COc1ccc(F)cc1CNCCCNc1ccnc2cc(Oc3cccc(N(C)C)c3)ccc12 | 14.5 (≈ 6.88 µg/mL) | 317 | 9.28 | 7 | 31 | 4.7 | 3300 | 514 | 110
3 | N#Cc1ccc(Cc2ccc3c(NCCCNCc4ccco4)ccnc3c2)cc1 | 4.2 (≈ 1.67 µg/mL) | 23 | 9.47 | 39 | 382 | 9.7 | 7910 | 201.9 | 20.7
4 | FC(F)(F)c1cccc(Cc2ccc3c(NCCCNCc4ccc5c(c4)OCO5)ccnc3c2)c1 | 4.2 (≈ 2.07 µg/mL) | 23 | 9.47 | 39 | 1310 | 33.5 | 2200 | 56.1 | 1.7
5 | c1ccc(Cc2ccc3c(NCCCNCc4ccco4)ccnc3c2)cc1 | 4.2 (≈ 1.56 µg/mL) | 23 | 9.47 | 40 | 3550 | 89.9 | 16000 | 405.1 | 4.5
6 | COc1ccc(F)cc1CNCCCNc1ccnc2cc(Cc3cccc(C(F)(F)F)c3)ccc12 | 4.2 (≈ 2.09 µg/mL) | 23 | 9.47 | 40 | 323 | 8.1 | 440 | 11 | 1.3
7 | CCC(CC)c1ccc2c(NCCCNCc3cc(F)ccc3OC)ccnc2c1 | 4.2 (≈ 1.72 µg/mL) | 23 | 9.47 | 40 | 1930 | 48 | 7860 | 194.9 | 4.1
8 | c1cc(NCCCNCc2ccc3c(c2)OCO3)c2ccc(CC3CCCCC3)cc2n1 | 4.2 (≈ 1.81 µg/mL) | 23 | 9.47 | 41 | 701 | 17.3 | 6290 | 155.2 | 9
9 | Cc1cc(C)cc(Cc2ccc3c(NCCCNCc4ccc5c(c4)OCO5)ccnc3c2)c1 | 4.2 (≈ 1.91 µg/mL) | 23 | 9.47 | 41 | 1040 | 25.6 | 2250 | 55.5 | 2.2
10 | c1ccc(CCc2ccc3c(NCCCNCc4ccco4)ccnc3c2)cc1 | 4.2 (≈ 1.62 µg/mL) | 23 | 9.47 | 46 | 2930 | 63.7 | 16000 | 347.8 | 5.5
11 | COc1cccc(CNCCCNc2ccnc3cc(CC4CCCCC4)ccc23)c1O | 4.2 (≈ 1.82 µg/mL) | 23 | 9.47 | 50 | 2610 | 52.7 | 970 | 19.6 | 0.4
12 | c1coc(CNCCCNc2ccnc3cc(CC4CCCCC4)ccc23)c1 | 4.2 (≈ 1.59 µg/mL) | 23 | 9.47 | 55 | 621 | 11.2 | 1700 | 30.7 | 2.7
13 | FC(F)(F)c1cccc(Cc2ccc3c(NCCCNCc4ccco4)ccnc3c2)c1 | 4.2 (≈ 1.85 µg/mL) | 23 | 9.47 | 56 | 743 | 13.2 | 3190 | 56.7 | 4.3
14 | Fc1ccc(Cc2ccc3c(NCCCNCc4ccco4)ccnc3c2)cc1 | 4.2 (≈ 1.64 µg/mL) | 23 | 9.47 | 57 | 1660 | 28.9 | 5600 | 97.5 | 3.4
15 | CC(C)Cc1ccc2c(NCCCNCc3ccc4c(c3)OCO4)ccnc2c1 | 4.2 (≈ 1.64 µg/mL) | 23 | 9.47 | 66 | 1810 | 27.7 | 2380 | 36.3 | 1.3
16 | COc1ccc(F)cc1CNCCCNc1ccnc2cc(Cc3ccc(F)cc3)ccc12 | 4.2 (≈ 1.88 µg/mL) | 23 | 9.47 | 75 | 580 | 7.8 | 3530 | 47.1 | 6.1
17 | CCC(CC)c1ccc2c(NCCCNCc3ccco3)ccnc2c1 | 4.2 (≈ 1.48 µg/mL) | 23 | 9.47 | 86 | 4300 | 50.1 | 6760 | 78.7 | 1.6
18 | COc1ccc(F)cc1CNCCCNc1ccnc2cc(CC(C)C)ccc12 | 4.2 (≈ 1.66 µg/mL) | 23 | 9.47 | 89 | 2120 | 23.9 | 2900 | 32.7 | 1.4
19 | COc1ccc(F)cc1CNCCCNc1ccnc2cc(C3CCCCC3)ccc12 | 4.2 (≈ 1.77 µg/mL) | 23 | 9.47 | 90 | 1600 | 17.7 | 2290 | 25.4 | 1.4
20 | COc1ccc(F)cc1CNCCCNc1ccnc2cc(CCC(C)C)ccc12 | 4.2 (≈ 1.72 µg/mL) | 23 | 9.47 | 116 | 360 | 3.1 | 890 | 7.7 | 2.5
21 | c1coc(CNCCCNc2ccnc3cc(C4CCCCC4)ccc23)c1 | 4.2 (≈ 1.53 µg/mL) | 23 | 9.47 | 118 | 3900 | 33.1 | 4760 | 40.4 | 1.2
22 | Fc1ccc(Cc2ccc3c(NCCCNCc4ccc5c(c4)OCO5)ccnc3c2)cc1 | 4.2 (≈ 1.86 µg/mL) | 23 | 9.47 | 127 | 256 | 2 | 5550 | 43.7 | 21.7
23 | c1cc(NCCCNCc2ccc3c(c2)OCO3)c2ccc(C3CCCCC3)cc2n1 | 4.2 (≈ 1.75 µg/mL) | 23 | 9.47 | 128 | 4710 | 36.7 | 3020 | 23.6 | 0.6
24 | COc1ccc(F)cc1CNCCCNc1ccnc2cc(CCc3ccccc3)ccc12 | 4.2 (≈ 1.86 µg/mL) | 23 | 9.47 | 132 | 2140 | 16.2 | 4240 | 32.1 | 2
25 | COc1ccc(F)cc1CNCCCNc1ccnc2cc(CC3CCCCC3)ccc12 | 4.2 (≈ 1.83 µg/mL) | 23 | 9.47 | 138 | 687 | 5 | 1830 | 13.3 | 2.7
26 | CC(C)CCc1ccc2c(NCCCNCc3ccco3)ccnc2c1 | 4.2 (≈ 1.48 µg/mL) | 23 | 9.47 | 176 | 4600 | 26.1 | 11200 | 63.7 | 2.4
27 | COc1ccc(F)cc1CNCCCNc1ccnc2cc(Cc3ccc(F)cc3Cl)ccc12 | 4.2 (≈ 2.02 µg/mL) | 23 | 9.47 | 208 | 1110 | 5.4 | 2460 | 11.8 | 2.2
28 | CC(C)Cc1ccc2c(NCCCNCc3ccco3)ccnc2c1 | 4.2 (≈ 1.42 µg/mL) | 23 | 9.47 | 581 | 4500 | 7.7 | 16000 | 27.5 | 3.6
29 | c1ccc(Cc2ccc3c(NCCCNCc4ccc5c(c4)OCO5)ccnc3c2)cc1 | 4.2 (≈ 1.79 µg/mL) | 23 | 9.47 | 720 | 1240 | 1.7 | 6280 | 8.7 | 5.1
